Reference: ChEMBL document CHEMBL1255558, “Bis-alkylamine quindolone derivatives as new antimalarial leads” (Bioorg Med Chem Lett, 2010)

Tests used:
Plasmodium falciparum = assay: Antimalarial activity against chloroquine-resistant Plasmodium falciparum W2; format: functional, organism-based
Summary of the method: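 Ring-stage parasites (1% parasitaemia in human red cells, sorbitol-synchronised) exposed to compounds for 48 h at 37 °C in RPMI-1640 with 25 mM HEPES pH 7.4 and 10% heat-inactivated human serum. Cells then fixed in 2% HCHO/PBS, stained with 1 nM YOYO-1 in PBS containing 100 mM NH₄Cl and 0.1% Triton X-100, and counted by flow cytometry (ex 488/em 520 nm). IC50 derived by curve fitting.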

[1] = Cytotoxicity against human HepG2A16 cells; format: cell-based
Summary of the method: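 HepG2 A16 human hepatic cells seeded at 1 × 10⁴ cells/well and exposed to a range of concentrations for 48 h under standard culture conditions. IC₅₀ (50% growth inhibition) read from plots of degree of cell injury against concentration.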

[2] = Selectivity ratio of IC50 for human HepG2A16 cells to IC50 for Plasmodium falciparum W2; format: ADME
Summary of the method: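 Ratio of HepG2 A16 cytotoxicity IC₅₀ (48 h) to W2 IC₅₀. The W2 assay used sorbitol-synchronized ring stages at 1% parasitemia in human RBCs, 48 h at 37 °C in RPMI-1640 with 25 mM HEPES pH 7.4 and 10% heat-inactivated human serum. Cells were then fixed in 2% HCHO, stained with 1 nM YOYO-1 and counted by flow cytometry.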

[3] = Binding to hematin monomer

Row | SMILES | IC50 (Plasmodium falciparum) [µM] | IC50 [1] [µM] | selectivity ratio [2] | log Kass [3]
1 | CCN(CC)CCOc1c2ccccc2nc2c3ccccc3n(CCN(CC)CC)c12 | 0.539 | 7 | 12 | 4.9
2 | CCN(CC)CCn1c2ccc(Cl)cc2c2c1c(=O)c1ccc(Cl)cc1n2CCN(CC)CC | 0.334 | 11 | 31 | 5.1
3 | CCN(CC)CCn1c2ccccc2c2c1c(=O)c1ccc(Cl)cc1n2CCN(CC)CC | 0.202 | 7 | 33 | 4.9
4 | CCN(CC)CCOc1c2ccc(Cl)cc2nc2c1[nH]c1ccccc12 | 1.33 | – | – | 5.1
5 | CCN(CC)CCn1c2ccccc2c2c1c(=O)c1ccccc1n2CCN(CC)CC | 0.267 | 4.33 | 16 | 4.9
6 | CCN(CC)CCOc1c2ccc(Cl)cc2nc2c3ccccc3n(CCN(CC)CC)c12 | 0.186 | 8 | 44 | 4.9
7 | O=c1c2ccccc2[nH]c2c1[nH]c1ccccc12 | > 10 | 21 | < 2 | 4.7
8 | CCN(CC)CCOc1c2ccccc2nc2c1[nH]c1ccccc12 | 2.64 | 9 | 3.6 | 5
9 | CCN(CC)CCOc1c2ccc(Cl)cc2nc2c1[nH]c1ccc(Cl)cc12 | 0.55 | – | – | –
10 | O=c1c2ccc(Cl)cc2[nH]c2c1[nH]c1ccccc12 | 8.42 | – | – | 5
11 | O=c1c2ccc(Cl)cc2[nH]c2c1[nH]c1ccc(Cl)cc12 | > 10 | – | – | 4.9
12 | CCN(CC)CCOc1c2ccc(Cl)cc2nc2c3cc(Cl)ccc3n(CCN(CC)CC)c12 | 0.051 | 5 | 98 | 5.2
